According to ChEMBL document CHEMBL1152633, “Synthesis and biological evaluation of flavan-3-ol derivatives as positive modulators of GABAA receptors” (Bioorg Med Chem, 2009):

Tests used:
[1] = biological target: T1, GABA-A receptor; alpha-1/beta-2/gamma-2 (Homo sapiens) (UniProt P14867+P47870+P18507); assay: Modulatory activity at human GABAA alpha-1-beta-2-gamma-2L receptor expressed in Xenopus laevis oocytes assessed as potentiation of GABA EC5-induced currents at 30 uM by two-electrode voltage clamp assay; type: cell-based; details: Oocyte
Outline: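 Stage V–VI oocytes were injected with 2–3 ng cRNA (α:β:γ 1:1:2) and kept 3–4 days at 16 °C in ND96 with pyruvate, theophylline and gentamycin. Two-electrode voltage clamp was run in ND96 at pH 7.5 with 3 M KCl electrodes. Test drug was co-applied with GABA EC5, with a 5–10 min washout between applications. Currents were normalised to a reference modulator at the same concentration on the same cell (n ≤ 5).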

[2] = biological target: T2, GABA-A receptor; alpha-1/beta-2/gamma-2 (Homo sapiens, UniProt P14867+P18507+P47870); assay: Modulatory activity at human GABAA alpha-1-beta-2-gamma-2L receptor expressed in Xenopus laevis oocytes assessed as potentiation of GABA EC5-induced currents by two-electrode voltage clamp assay; type: cell-based, Oocyte
T2 sequence (P14867 whole entry): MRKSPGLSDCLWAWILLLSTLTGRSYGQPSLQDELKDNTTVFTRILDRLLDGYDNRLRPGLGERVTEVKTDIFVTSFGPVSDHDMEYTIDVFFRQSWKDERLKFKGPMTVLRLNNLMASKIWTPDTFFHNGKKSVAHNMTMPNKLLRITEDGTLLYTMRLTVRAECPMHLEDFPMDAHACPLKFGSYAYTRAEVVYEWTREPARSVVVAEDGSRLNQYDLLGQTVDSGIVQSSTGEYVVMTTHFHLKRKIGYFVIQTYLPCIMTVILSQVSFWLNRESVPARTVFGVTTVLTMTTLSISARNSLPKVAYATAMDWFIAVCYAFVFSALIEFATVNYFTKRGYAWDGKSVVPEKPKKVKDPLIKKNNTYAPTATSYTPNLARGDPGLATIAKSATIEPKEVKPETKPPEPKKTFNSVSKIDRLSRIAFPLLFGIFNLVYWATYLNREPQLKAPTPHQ
T2 sequence (P47870 whole entry): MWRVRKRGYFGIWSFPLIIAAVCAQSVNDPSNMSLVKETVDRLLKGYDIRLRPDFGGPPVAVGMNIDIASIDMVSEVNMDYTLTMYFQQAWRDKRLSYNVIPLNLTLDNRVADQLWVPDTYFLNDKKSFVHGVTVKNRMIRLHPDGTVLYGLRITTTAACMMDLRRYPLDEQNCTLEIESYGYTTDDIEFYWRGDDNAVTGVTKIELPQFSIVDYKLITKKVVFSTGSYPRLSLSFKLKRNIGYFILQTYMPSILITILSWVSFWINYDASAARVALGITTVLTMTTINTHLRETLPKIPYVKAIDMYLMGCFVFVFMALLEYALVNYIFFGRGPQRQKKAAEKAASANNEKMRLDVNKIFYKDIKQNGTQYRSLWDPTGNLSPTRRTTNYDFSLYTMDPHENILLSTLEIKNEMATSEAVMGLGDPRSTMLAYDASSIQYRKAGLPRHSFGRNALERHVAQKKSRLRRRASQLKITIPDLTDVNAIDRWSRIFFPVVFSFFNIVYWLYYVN
T2 sequence (P18507 whole entry): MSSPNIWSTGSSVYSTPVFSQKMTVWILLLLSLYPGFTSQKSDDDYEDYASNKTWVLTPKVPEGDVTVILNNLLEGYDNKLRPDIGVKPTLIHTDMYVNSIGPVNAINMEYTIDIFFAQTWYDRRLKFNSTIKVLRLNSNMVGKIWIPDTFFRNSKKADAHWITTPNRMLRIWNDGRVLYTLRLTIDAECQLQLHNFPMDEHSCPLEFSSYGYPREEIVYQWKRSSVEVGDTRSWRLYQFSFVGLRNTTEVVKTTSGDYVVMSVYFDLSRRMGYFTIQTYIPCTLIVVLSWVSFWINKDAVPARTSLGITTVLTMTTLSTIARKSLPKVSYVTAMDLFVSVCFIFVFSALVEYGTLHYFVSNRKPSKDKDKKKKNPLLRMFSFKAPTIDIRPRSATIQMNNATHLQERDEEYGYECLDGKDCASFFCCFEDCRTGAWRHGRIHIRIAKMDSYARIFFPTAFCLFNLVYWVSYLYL
Outline: (§1)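 Oocytes were injected with cRNA (α:β:γ 1:1:2) and incubated 3–4 days at 16 °C in ND96. TEVC was run in ND96 at pH 7.5, co-applying the drug at a range of concentrations with GABA EC5, with a 5–10 min washout between applications. Potentiation = (Idrug − IGABA) × 100/IGABA. Data are mean ± SEM, n ≥ 8, from at least two oocyte batches.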

[3] = biological target: T1, GABA-A receptor; alpha-1/beta-2/gamma-2 (Homo sapiens); assay: Modulatory activity at human GABAA alpha-1-beta-2-gamma-2L receptor expressed in Xenopus laevis oocytes assessed as potentiation of GABA EC5-induced currents at 30 uM by two-electrode voltage clamp assay relative to untreated control; type: cell-based; details: Oocyte; outline: as §1
[4] = biological target: T1, GABA-A receptor; alpha-1/beta-2/gamma-2 (Homo sapiens); assay: Modulatory activity at human GABAA alpha-1-beta-2-gamma-2L receptor expressed in Xenopus laevis oocytes assessed as potentiation of GABA EC5-induced currents at 50 uM by two-electrode voltage clamp assay relative to untreated control; type: cell-based; details: Oocyte; outline: as §1

Row | Structure (SMILES) | Activity [1] | other results
1 | COc1ccc([C@H]2Oc3ccccc3C[C@H]2OC(C)=O)cc1 | < 50% | –
2 | COc1ccc([C@@H]2Oc3ccc(C)cc3C[C@H]2OC(C)=O)cc1OC | > 50% | –
3 | COc1ccc([C@@H]2Oc3ccccc3C[C@H]2OC(C)=O)cc1OC | > 50% | EC50 [2]: 6.68 µM; fold change (FC) [3]: 14.7
4 | COc1ccc([C@H]2Oc3cc(OCc4ccccc4)ccc3C[C@H]2OC(C)=O)cc1 | < 50% | –
5 | COc1ccc([C@@H]2Oc3ccc(OC)cc3C[C@H]2OC(C)=O)cc1 | > 50% | EC50 [2]: 15 µM
6 | COc1ccc([C@H]2Oc3ccccc3C[C@@H]2OC(C)=O)cc1OC | > 50% | –
7 | CC(=O)O[C@H]1Cc2ccccc2O[C@H]1c1ccc(O)cc1 | < 50% | –
8 | COc1ccc([C@H]2Oc3ccc(C)cc3C[C@@H]2OC(C)=O)cc1OC | < 50% | –
9 | COc1ccc([C@@H]2Oc3cc(OCc4ccccc4)ccc3C[C@H]2OC(C)=O)cc1OC | < 50% | –
10 | CC(=O)O[C@H]1Cc2ccccc2O[C@@H]1c1ccc(O)cc1 | < 50% | –
11 | COc1ccc([C@@H]2Oc3ccccc3C[C@@H]2OC(C)=O)cc1OC | < 50% | –
12 | COc1ccc([C@@H]2Oc3ccccc3C[C@H]2OC(C)=O)cc1 | 700% | fold change (FC) [4]: 8.5; EC50 [2]: 13.7 µM
13 | COc1ccc([C@@H]2Oc3ccccc3C[C@H]2O)cc1 | < 50% | –
14 | COc1ccc([C@H]2Oc3cc(O)ccc3C[C@@H]2OC(C)=O)cc1OC | < 50% | –
15 | CC(=O)O[C@H]1Cc2ccccc2O[C@@H]1c1ccc(OCc2ccccc2)cc1 | < 50% | –
16 | CC(=O)O[C@H]1Cc2ccccc2O[C@H]1c1ccc(OCc2ccccc2)cc1 | < 50% | –
17 | COc1cc([C@@H]2Oc3ccccc3C[C@H]2OC(C)=O)cc(Br)c1OC | > 50% | –
18 | COc1ccc([C@H]2Oc3ccccc3C[C@H]2O)cc1 | < 50% | –
19 | CC(=O)O[C@H]1Cc2ccccc2O[C@@H]1c1ccc2c(c1)OCO2 | > 50% | –
20 | COc1ccc([C@@H]2Oc3cc(O)ccc3C[C@H]2OC(C)=O)cc1 | > 50% | fold change (FC) [4]: 10.5
21 | COc1ccc([C@@H]2Oc3cc(O)ccc3C[C@H]2OC(C)=O)cc1OC | > 50% | EC50 [2]: 12.1 µM; fold change (FC) [3]: 12
22 | COc1ccc([C@@H]2Oc3ccccc3C[C@@H]2OC(C)=O)cc1 | < 50% | –
23 | COc1ccc([C@@H]2Oc3cc(OCc4ccccc4)ccc3C[C@H]2OC(C)=O)cc1 | < 50% | –
24 | COc1ccc([C@H]2Oc3ccccc3C[C@@H]2OC(C)=O)cc1 | > 50% | –
25 | CC(=O)O[C@@H]1Cc2ccccc2O[C@H]1c1ccc2c(c1)OCO2 | > 50% | –
26 | COc1ccc([C@H]2Oc3cc(OCc4ccccc4)ccc3C[C@@H]2OC(C)=O)cc1OC | < 50% | –
27 | COc1ccc([C@@H]2Oc3cc(O)ccc3C[C@@H]2OC(C)=O)cc1 | < 50% | –
28 | COc1ccc([C@H]2Oc3ccc(OC)cc3C[C@H]2OC(C)=O)cc1 | < 50% | –
